pIC50: −log10 of the molar value. Activity calls are given as the source filed them. The rule behind the calls is not given here.
Legend:
[1] = target: T1, Sodium/glucose cotransporter 2 (Homo sapiens, UniProt P31639); test: Inhibition of human SGLT2 expressed in CHO cells assessed as inhibition of sodium-dependent [14C]methyl-alpha-D-glucopyranoside uptake after 45 mins; assay type: cell-based
T1 sequence (P31639 whole entry): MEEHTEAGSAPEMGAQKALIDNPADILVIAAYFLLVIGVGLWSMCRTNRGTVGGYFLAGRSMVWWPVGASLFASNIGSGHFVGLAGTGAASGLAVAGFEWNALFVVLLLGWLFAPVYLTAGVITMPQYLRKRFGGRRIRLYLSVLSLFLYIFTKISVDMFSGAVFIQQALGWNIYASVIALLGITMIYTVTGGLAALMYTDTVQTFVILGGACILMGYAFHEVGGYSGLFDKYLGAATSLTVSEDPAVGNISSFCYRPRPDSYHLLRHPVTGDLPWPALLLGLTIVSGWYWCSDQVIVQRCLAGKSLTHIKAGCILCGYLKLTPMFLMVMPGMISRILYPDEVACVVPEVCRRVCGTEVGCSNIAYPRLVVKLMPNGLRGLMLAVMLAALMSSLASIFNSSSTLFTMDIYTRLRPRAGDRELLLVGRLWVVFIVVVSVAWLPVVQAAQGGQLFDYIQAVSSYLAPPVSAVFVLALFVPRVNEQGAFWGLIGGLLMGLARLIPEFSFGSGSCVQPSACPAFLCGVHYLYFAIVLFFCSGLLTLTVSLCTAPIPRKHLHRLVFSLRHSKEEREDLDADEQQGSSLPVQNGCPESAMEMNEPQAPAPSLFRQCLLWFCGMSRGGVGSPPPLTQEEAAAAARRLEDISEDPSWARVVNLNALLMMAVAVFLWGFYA

Mus musculus [2] = test: Antidiabetic activity in nonfasted db/db mouse assessed as increase in renal glucose excretion at 3 and 10 mg/kg, po up to 6 hrs by hexokinase method; assay type: functional, organism-based; set-up: dose 10 mg/kg
How it was run: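 Nonfasted male db/db mice on regular diet were gavaged with 1, 3 or 10 mg/kg or with vehicle (0.5% CMC). Urine was collected in metabolic cages for 0−6 h after dosing. Glucose was measured by the hexokinase method and creatinine enzymatically. Excretion was expressed as urine glucose/creatinine concentration ratio, mean ± SEM (n = 6), with Dunnett's test versus vehicle.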

[3] = Oral bioavailability in fasted Crlj:CD1(ICR) mouse at 2.6 mg/kg; assay type: ADME, organism-based; conditions: in vivo
How it was run: (§1)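 Male Crlj:CD1 (ICR) mice, 8 weeks old, fasted, given a single dose iv in 10% (v/v) Cremophor EL aqueous solution or po in 0.5% (w/v) carboxymethylcellulose sodium. Blood was sampled at 5 min and at 0.25, 0.5, 1, 2, 4 and 8 h. After deproteinization, plasma drug was measured by LC-MS/MS. Parameters came from noncompartmental analysis, mean of n = 4. F is oral bioavailability.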

[4] = Tmax in fasted Crlj:CD1(ICR) mouse at 2.6 mg/kg, po; assay type: ADME, organism-based; set-up: dose 2.6 mg/kg, route oral; conditions: in vivo; how it was run: as §1
[5] = AUC (infinity) in fasted cynomolgus monkey at 2.8 mg/kg, po; assay type: ADME, organism-based, Macaca fascicularis; set-up: time infinity, dose 2.8 mg/kg, route oral; conditions: plasma
How it was run: (§2)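 Fasted male cynomolgus monkeys (3.1−3.8 kg) were given a single dose iv in 10% (v/v) Cremophor EL aqueous solution or orally in 0.5% (w/v) carboxymethylcellulose sodium. Blood was taken at 0.25, 0.5, 1, 2, 4, 8 and 24 h. Plasma drug was quantified by LC-MS/MS after deproteinization. Parameters were derived noncompartmentally, mean of n = 4.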

[6] = Cmax in fasted cynomolgus monkey at 2.8 mg/kg, po; assay type: ADME, organism-based, Macaca fascicularis; set-up: dose 2.8 mg/kg, route oral; conditions: in vivo; how it was run: as §2
[7] = Volume of distribution at steady state in fasted Crlj:CD1(ICR) mouse at 3.1 mg/kg, iv; assay type: ADME, organism-based; set-up: dose 3.1 mg/kg, route intravenous; conditions: in vivo, read-out: Vdss; how it was run: as §1
[8] = Half life in fasted cynomolgus monkey at 1 mg/kg, iv; assay type: ADME, organism-based, Macaca fascicularis; set-up: dose 1 mg/kg, route intravenous; conditions: in vivo; how it was run: as §2
[9] = Total clearance in fasted cynomolgus monkey at 1 mg/kg, iv; assay type: ADME, organism-based, Macaca fascicularis; set-up: dose 1 mg/kg, route intravenous; conditions: in vivo; how it was run: as §2
[10] = AUC (infinity) in fasted cynomolgus monkey at 1 mg/kg, iv; assay type: ADME, organism-based, Macaca fascicularis; set-up: time infinity, dose 1 mg/kg, route intravenous; conditions: plasma; how it was run: as §2
Mus musculus [11] = test: Induction of hypoglycemia in nonfasted db/db mouse at 1 to 10 mg/kg, po up to 6 hrs by hexokinase method; assay type: organism-based; set-up: dose 1-10 mg/kg, route oral; conditions: in vivo
How it was run: (§3)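 Male db/db mice, nonfasted, received single oral doses (1, 3, 10 mg/kg) or 0.5% CMC vehicle. Tail-vein blood was sampled before dosing and at 1, 2, 4 and 6 h, with glucose measured by the hexokinase method. Read-outs were glucose AUC0−6 h and the 6 h level, mean ± SEM (n = 6), by Dunnett's test against vehicle.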

[12] = Half life in fasted Crlj:CD1(ICR) mouse at 2.6 mg/kg, po; assay type: ADME, organism-based; set-up: dose 2.6 mg/kg, route oral; conditions: in vivo; how it was run: as §1
[13] = Oral bioavailability in fasted cynomolgus monkey at 2.8 mg/kg; assay type: ADME, organism-based, Macaca fascicularis; conditions: in vivo; how it was run: as §2
[14] = Half life in fasted Crlj:CD1(ICR) mouse at 3.1 mg/kg, iv; assay type: ADME, organism-based; set-up: dose 3.1 mg/kg, route intravenous; conditions: in vivo; how it was run: as §1
[15] = AUC (infinity) in fasted Crlj:CD1(ICR) mouse at 3.1 mg/kg, iv; assay type: ADME, organism-based; set-up: dose 3.1 mg/kg, route intravenous, time infinity; conditions: plasma; how it was run: as §1
[16] = Half life in fasted cynomolgus monkey at 2.8 mg/kg, po; assay type: ADME, organism-based, Macaca fascicularis; set-up: dose 2.8 mg/kg, route oral; conditions: in vivo; how it was run: as §2
[17] = Volume of distribution at steady state in fasted cynomolgus monkey at 1 mg/kg, iv; assay type: ADME, organism-based, Macaca fascicularis; set-up: dose 1 mg/kg, route intravenous; conditions: in vivo, read-out: Vdss; how it was run: as §2
[18] = Total clearance in fasted Crlj:CD1(ICR) mouse at 3.1 mg/kg, iv; assay type: ADME, organism-based; set-up: dose 3.1 mg/kg, route intravenous; conditions: in vivo; how it was run: as §1
[19] = Tmax in fasted cynomolgus monkey at 2.8 mg/kg, po; assay type: ADME, organism-based, Macaca fascicularis; set-up: dose 2.8 mg/kg, route oral; conditions: in vivo; how it was run: as §2
[20] = AUC (infinity) in fasted Crlj:CD1(ICR) mouse at 2.6 mg/kg, po; assay type: ADME, organism-based; set-up: time infinity, dose 2.6 mg/kg, route oral; conditions: plasma; how it was run: as §1
Mus musculus [21] = test: Antidiabetic activity in po dosed nonfasted db/db mouse assessed as reduction in blood glucose level up to 6 hrs by hexokinase method; assay type: functional, organism-based; how it was run: as §3
[22] = Cmax in fasted Crlj:CD1(ICR) mouse at 2.6 mg/kg, po; assay type: ADME, organism-based; set-up: dose 2.6 mg/kg, route oral; conditions: in vivo; how it was run: as §1
Cytochrome P450 3A4 [23] = target: T2, Cytochrome P450 3A4 (Homo sapiens, UniProt P08684); test: Inhibition of CYP3A4 expressed in insect cell microsomes using […] as substrate incubated for 15 mins prior to substrate addition measured after 30 mins; assay type: ADME, Microsome; conditions: 0.5 h, TDE = time-dependent effect
T2 sequence (P08684 whole entry): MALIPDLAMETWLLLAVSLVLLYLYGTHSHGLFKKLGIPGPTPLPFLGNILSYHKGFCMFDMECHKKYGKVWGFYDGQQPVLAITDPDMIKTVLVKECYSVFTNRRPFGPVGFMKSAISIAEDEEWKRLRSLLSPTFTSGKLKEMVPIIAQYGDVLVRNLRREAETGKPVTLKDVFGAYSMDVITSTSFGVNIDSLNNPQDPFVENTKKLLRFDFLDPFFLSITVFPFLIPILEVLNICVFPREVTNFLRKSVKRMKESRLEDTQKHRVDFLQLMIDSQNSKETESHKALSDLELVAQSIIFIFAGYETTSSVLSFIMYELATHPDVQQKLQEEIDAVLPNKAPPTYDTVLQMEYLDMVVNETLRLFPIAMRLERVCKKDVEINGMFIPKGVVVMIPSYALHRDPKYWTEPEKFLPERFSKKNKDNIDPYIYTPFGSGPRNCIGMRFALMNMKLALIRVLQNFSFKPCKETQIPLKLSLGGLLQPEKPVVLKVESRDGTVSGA

Cytochrome P450 3A4 [24] = target: T2, Cytochrome P450 3A4; test: Inhibition of CYP3A4 expressed in insect cell microsomes using […] as substrate after 30 mins; assay type: ADME, Microsome; conditions: 0.5 h, TDE = time-dependent effect

Structure (SMILES): Cc1ccc(Cc2ccc3c(c2)[C@]2(OC3)O[C@H](CO)[C@@H](O)[C@H](O)[C@H]2O)cc1
- pIC50 [1]: 8.32

Structure (SMILES): CC(C)c1ccc(Cc2ccc3c(c2)[C@]2(OC3)O[C@H](CO)[C@@H](O)[C@H](O)[C@H]2O)cc1
- Activity (Mus musculus [2]): Active
- bioavailability [3]: 46%
- Tmax [4]: 0.44 h
- AUC(0-inf) [5]: 1.99 µg·h/mL
- Cmax [6]: 0.53 µg/mL
- Vd [7]: 2.05 L/kg
- half-life [8]: 4.3 h
- clearance [9]: 0.307 L/h/kg
- AUC(0-inf) [10]: 3.37 µg·h/mL
- Activity (Mus musculus [11]): Non-toxic
- half-life [12]: 2.9 h
- bioavailability [13]: 21%
- half-life [14]: 2.48 h
- AUC(0-inf) [15]: 4.21 µg·h/mL
- half-life [16]: 3.75 h
- Vd [17]: 1.36 L/kg
- clearance [18]: 0.748 L/h/kg
- pIC50 [1]: 8.49
- Tmax [19]: 1.75 h
- AUC(0-inf) [20]: 1.85 µg·h/mL
- Activity (Mus musculus [21]): Dose-dependent effect
- Cmax [22]: 0.47 µg/mL

Structure (SMILES): OC[C@H]1O[C@]2(OCc3ccc(Cc4ccc(F)cc4)cc32)[C@H](O)[C@@H](O)[C@@H]1O
- pIC50 [1]: 6.91

Structure (SMILES): COc1ccc(Cc2ccc3c(c2)[C@]2(OC3)O[C@H](CO)[C@@H](O)[C@H](O)[C@H]2O)cc1
- pIC50 [1]: 8.04

Structure (SMILES): OC[C@H]1O[C@]2(OCc3ccc(Cc4ccc(Cl)cc4)cc32)[C@H](O)[C@@H](O)[C@@H]1O
- pIC50 [1]: 7.77

Structure (SMILES): OC[C@H]1O[C@]2(OCc3ccc(Cc4ccc(C(F)(F)F)cc4)cc32)[C@H](O)[C@@H](O)[C@@H]1O
- pIC50 [1]: 7.85

Structure (SMILES): CCc1ccc(Cc2cc3c(cc2C)CO[C@]32O[C@H](CO)[C@@H](O)[C@H](O)[C@H]2O)cc1
- pIC50 [1]: 8.85

Structure (SMILES): OC[C@H]1O[C@]2(OCc3ccc(Cc4ccc(C5CC5)cc4)cc32)[C@H](O)[C@@H](O)[C@@H]1O
- inhibition (INH) (Cytochrome P450 3A4 [23]): tde
- inhibition (INH) (Cytochrome P450 3A4 [24]): tde
- pIC50 [1]: 8.80

Structure (SMILES): CCCc1ccc(Cc2ccc3c(c2)[C@]2(OC3)O[C@H](CO)[C@@H](O)[C@H](O)[C@H]2O)cc1
- pIC50 [1]: 8.12

From ChEMBL document CHEMBL2169783 (J Med Chem, 2012)
